Data published in ChEMBL document CHEMBL1641460, “Potent and selective thiophene urea-templated inhibitors of S6K” (Bioorg Med Chem Lett, 2011).
≈ marks a conversion by molar mass, not a printed value.

Columns and labels:
[1] = target: Mitogen-activated protein kinase 14 (Homo sapiens) (UniProt Q16539); assay: Inhibition of MAPK14 at 1 uM
[2] = target: Serine/threonine-protein kinase Sgk1 (Homo sapiens) (UniProt O00141); assay: Inhibition of SGK1 at 10 uM
[3] = target: Mitogen-activated protein kinase kinase kinase 9 (Homo sapiens) (UniProt P80192); assay: Inhibition of MAP3K9 at 10 uM
[4] = target: Ephrin type-A receptor 2 (Homo sapiens) (UniProt P29317); assay: Inhibition of EPHA2 at 1 uM
[5] = target: Protein kinase C zeta type (Homo sapiens) (UniProt Q05513); assay: Inhibition of PRKCZ at 1 uM
[6] = target: Serine/threonine-protein kinase Chk2 (Homo sapiens) (UniProt O96017); assay: Inhibition of CHEK2 at 10 uM
[7] = target: Serine/threonine-protein kinase pim-2 (Homo sapiens) (UniProt Q9P1W9); assay: Inhibition of PIM2 at 10 uM
[8] = target: Serine/threonine-protein kinase MARK1 (Homo sapiens) (UniProt Q9P0L2); assay: Inhibition of MARK1 at 10 uM
[9] = target: Casein kinase I isoform delta (Homo sapiens) (UniProt P48730); assay: Inhibition of CSNK1D at 10 uM
Chain of Casein kinase I isoform delta (Homo sapiens) (P48730 whole entry, looked up, canonical isoform): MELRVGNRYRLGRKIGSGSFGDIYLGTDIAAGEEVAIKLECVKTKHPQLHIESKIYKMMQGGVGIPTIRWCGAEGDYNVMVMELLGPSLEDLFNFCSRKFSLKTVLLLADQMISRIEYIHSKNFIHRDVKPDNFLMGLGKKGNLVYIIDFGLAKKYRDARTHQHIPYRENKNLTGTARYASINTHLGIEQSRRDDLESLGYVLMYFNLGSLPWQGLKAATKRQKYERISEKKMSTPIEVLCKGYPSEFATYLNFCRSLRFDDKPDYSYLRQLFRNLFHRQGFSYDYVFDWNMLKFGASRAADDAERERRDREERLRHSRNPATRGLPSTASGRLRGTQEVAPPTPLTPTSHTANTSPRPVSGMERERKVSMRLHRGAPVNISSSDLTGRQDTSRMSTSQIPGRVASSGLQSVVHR

[10] = target: Inhibitor of nuclear factor kappa-B kinase subunit epsilon (Homo sapiens) (UniProt Q14164); assay: Inhibition of IKBKE at 1 uM
Chain of Inhibitor of nuclear factor kappa-B kinase subunit epsilon (Homo sapiens) (Q14164 whole entry): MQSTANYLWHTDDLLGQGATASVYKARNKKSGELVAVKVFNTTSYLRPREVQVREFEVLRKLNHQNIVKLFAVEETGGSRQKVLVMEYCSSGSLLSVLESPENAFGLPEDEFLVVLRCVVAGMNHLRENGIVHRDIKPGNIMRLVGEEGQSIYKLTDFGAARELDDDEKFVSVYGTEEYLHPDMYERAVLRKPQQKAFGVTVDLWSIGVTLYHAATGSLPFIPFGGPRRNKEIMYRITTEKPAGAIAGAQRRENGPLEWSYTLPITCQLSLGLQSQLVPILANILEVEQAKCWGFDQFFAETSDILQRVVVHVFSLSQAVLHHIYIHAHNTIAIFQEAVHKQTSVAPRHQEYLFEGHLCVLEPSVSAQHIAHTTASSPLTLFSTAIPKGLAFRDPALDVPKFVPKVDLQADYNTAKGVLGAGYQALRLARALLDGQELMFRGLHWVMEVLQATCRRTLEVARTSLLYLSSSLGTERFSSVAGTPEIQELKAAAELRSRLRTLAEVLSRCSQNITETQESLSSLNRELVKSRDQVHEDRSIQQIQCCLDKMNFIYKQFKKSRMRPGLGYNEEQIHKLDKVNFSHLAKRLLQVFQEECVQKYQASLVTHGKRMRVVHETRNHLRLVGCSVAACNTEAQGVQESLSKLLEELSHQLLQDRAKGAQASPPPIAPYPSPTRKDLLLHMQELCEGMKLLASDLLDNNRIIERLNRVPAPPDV

[11] = target: Dual specificity protein kinase CLK1 (Homo sapiens) (UniProt P49759); assay: Inhibition of CLK1 at 1 uM
[12] = target: Fibroblast growth factor receptor 1 (Homo sapiens) (UniProt P11362); assay: Inhibition of FGFR1 at 1 uM
[13] = target: CYP3A4 (Homo sapiens, UniProt P08684); assay: Inhibition of CYP3A4 at 3 uM by LC/MS/MS analysis; type: ADME
[14] = target: Inhibitor of nuclear factor kappa-B kinase subunit epsilon (Homo sapiens) (UniProt Q14164); assay: Inhibition of IKBKE at 10 uM
[15] = target: Glycogen synthase kinase-3 beta (Homo sapiens) (UniProt P49841); assay: Inhibition of GSK3b at 10 uM
[16] = target: CYP2C9 (Homo sapiens, UniProt P11712); assay: Inhibition of CYP2C9 at 3 uM by LC/MS/MS analysis; type: ADME
[17] = target: Tyrosine-protein kinase JAK3 (Homo sapiens) (UniProt P52333); assay: Inhibition of JAK3 at 1 uM
Chain of Tyrosine-protein kinase JAK3 (Homo sapiens) (P52333 whole entry, looked up): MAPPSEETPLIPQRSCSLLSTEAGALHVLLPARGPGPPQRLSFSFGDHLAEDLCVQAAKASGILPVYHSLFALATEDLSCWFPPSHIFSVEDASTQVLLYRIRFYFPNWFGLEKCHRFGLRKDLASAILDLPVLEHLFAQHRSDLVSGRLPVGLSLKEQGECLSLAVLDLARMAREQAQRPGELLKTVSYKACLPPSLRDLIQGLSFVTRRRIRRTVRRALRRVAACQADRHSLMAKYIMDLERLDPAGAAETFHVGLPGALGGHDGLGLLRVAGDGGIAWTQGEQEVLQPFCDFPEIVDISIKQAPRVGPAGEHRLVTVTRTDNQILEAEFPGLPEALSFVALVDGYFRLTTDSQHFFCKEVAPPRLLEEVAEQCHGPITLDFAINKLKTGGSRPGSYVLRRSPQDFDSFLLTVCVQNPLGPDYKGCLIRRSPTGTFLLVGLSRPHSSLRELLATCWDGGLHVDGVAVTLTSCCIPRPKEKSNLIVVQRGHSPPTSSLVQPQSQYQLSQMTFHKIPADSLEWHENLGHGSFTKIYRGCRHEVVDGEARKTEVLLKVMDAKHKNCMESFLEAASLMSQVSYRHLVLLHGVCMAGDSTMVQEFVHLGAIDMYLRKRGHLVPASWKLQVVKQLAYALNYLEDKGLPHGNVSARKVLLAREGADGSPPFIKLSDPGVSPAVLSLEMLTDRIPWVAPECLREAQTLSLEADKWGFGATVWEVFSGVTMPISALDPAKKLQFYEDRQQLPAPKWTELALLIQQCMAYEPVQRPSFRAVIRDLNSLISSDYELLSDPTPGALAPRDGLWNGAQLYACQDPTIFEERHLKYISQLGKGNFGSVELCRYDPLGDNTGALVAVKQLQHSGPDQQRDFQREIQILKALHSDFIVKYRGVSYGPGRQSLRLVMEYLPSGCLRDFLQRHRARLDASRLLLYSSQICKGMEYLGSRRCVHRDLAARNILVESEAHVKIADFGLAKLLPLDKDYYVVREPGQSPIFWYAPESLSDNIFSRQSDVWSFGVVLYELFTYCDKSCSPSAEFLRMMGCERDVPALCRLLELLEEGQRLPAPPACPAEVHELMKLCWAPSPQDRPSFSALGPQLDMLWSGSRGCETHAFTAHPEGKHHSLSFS

[18] = target: Serine/threonine-protein kinase TAO3 (Homo sapiens) (UniProt Q9H2K8); assay: Inhibition of TAOK3 at 1 uM
[19] = target: Casein kinase I isoform delta (Homo sapiens) (UniProt P48730); assay: Inhibition of CSNK1D at 1 uM
[20] = target: Serine/threonine-protein kinase Nek2 (Homo sapiens) (UniProt P51955); assay: Inhibition of NEK2 at 1 uM
[21] = target: Cyclin-dependent kinase 2 (Homo sapiens) (UniProt P24941); assay: Inhibition of CDK2 at 1 uM
[22] = target: Serine/threonine-protein kinase MARK1 (Homo sapiens) (UniProt Q9P0L2); assay: Inhibition of MARK1 at 1 uM
[23] = target: Protein kinase C beta type (Homo sapiens) (UniProt P05771); assay: Inhibition of PRKCB at 1 uM
Chain of Protein kinase C beta type (Homo sapiens) (P05771 2-671 limits assumed): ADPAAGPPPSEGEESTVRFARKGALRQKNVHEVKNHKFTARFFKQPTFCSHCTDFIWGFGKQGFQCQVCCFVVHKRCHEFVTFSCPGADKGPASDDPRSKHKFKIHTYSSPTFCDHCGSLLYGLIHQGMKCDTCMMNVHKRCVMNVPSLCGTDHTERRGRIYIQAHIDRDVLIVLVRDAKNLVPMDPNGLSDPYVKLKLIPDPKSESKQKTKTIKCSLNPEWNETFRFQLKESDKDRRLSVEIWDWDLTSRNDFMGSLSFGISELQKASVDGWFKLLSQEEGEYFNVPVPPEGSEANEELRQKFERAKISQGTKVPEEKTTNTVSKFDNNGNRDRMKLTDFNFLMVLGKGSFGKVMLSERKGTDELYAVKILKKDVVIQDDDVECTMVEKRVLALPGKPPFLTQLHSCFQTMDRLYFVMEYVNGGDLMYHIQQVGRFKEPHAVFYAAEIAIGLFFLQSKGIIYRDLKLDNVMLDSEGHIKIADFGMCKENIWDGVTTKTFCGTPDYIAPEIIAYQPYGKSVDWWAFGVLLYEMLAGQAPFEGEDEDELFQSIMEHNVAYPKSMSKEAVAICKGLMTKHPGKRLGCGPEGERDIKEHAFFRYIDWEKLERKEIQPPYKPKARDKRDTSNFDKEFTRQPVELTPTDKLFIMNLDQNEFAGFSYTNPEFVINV

[24] = target: Rho-associated protein kinase 1 (Homo sapiens) (UniProt Q13464); assay: Inhibition of ROCK1 at 1 uM
[25] = target: Mitogen-activated protein kinase 1 (Homo sapiens) (UniProt P28482); assay: Inhibition of MAPK1 at 1 uM
[26] = target: Cyclin-dependent kinase 6 (Homo sapiens) (UniProt Q00534); assay: Inhibition of CDK6 at 1 uM
Chain of Cyclin-dependent kinase 6 (Homo sapiens) (Q00534 whole entry): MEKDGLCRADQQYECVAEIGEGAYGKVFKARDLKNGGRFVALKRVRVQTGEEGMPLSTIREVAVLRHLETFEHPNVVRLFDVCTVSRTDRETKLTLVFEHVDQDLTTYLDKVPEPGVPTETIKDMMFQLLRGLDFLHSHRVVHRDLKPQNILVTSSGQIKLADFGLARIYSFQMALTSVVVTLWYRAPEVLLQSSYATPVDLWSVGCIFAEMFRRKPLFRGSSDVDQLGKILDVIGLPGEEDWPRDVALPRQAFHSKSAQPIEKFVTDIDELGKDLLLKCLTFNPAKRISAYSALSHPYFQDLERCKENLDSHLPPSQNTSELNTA

[27] = target: Serine/threonine-protein kinase Sgk1 (Homo sapiens) (UniProt O00141); assay: Inhibition of SGK1 at 1 uM
[28] = target: Proto-oncogene tyrosine-protein kinase Src (Homo sapiens) (UniProt P12931); assay: Inhibition of SRC at 10 uM
[29] = target: Epidermal growth factor receptor (Homo sapiens) (UniProt P00533); assay: Inhibition of EGFR at 10 uM
Chain of Epidermal growth factor receptor (Homo sapiens) (P00533 whole entry): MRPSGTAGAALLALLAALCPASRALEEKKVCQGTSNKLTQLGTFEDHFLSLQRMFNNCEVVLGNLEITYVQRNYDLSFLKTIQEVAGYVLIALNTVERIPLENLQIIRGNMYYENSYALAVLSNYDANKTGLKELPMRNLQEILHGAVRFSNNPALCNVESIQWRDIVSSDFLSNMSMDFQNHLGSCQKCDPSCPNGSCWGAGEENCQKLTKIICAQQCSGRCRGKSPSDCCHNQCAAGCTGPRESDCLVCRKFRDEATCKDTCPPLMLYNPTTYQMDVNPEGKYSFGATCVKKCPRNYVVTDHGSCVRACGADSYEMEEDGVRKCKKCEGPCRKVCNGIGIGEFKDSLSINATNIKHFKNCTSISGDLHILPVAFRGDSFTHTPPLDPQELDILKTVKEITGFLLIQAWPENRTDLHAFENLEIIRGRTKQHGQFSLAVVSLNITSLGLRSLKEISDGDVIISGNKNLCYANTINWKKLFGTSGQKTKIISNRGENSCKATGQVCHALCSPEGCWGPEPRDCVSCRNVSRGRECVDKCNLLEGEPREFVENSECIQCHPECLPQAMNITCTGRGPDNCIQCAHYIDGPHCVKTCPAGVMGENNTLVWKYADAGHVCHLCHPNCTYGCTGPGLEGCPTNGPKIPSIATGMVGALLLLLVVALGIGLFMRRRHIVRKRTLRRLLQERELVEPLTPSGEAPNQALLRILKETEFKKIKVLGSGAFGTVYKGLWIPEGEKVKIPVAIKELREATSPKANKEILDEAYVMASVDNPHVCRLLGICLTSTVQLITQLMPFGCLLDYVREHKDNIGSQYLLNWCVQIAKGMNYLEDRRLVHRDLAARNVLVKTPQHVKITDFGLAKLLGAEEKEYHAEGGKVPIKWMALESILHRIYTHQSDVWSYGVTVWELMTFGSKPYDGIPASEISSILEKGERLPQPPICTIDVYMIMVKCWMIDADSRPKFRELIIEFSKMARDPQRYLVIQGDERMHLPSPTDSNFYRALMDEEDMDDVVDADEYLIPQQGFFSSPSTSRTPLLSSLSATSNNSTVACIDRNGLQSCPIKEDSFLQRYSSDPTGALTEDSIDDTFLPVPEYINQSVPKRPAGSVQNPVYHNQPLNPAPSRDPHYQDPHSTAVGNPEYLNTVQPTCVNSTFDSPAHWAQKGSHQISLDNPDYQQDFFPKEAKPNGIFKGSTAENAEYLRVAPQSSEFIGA

[30] = target: Myosin light chain kinase 2, skeletal/cardiac muscle (Homo sapiens) (UniProt Q9H1R3); assay: Inhibition of MYLK2 at 1 uM
[31] = target: Inhibitor of nuclear factor kappa-B kinase subunit beta (Homo sapiens) (UniProt O14920); assay: Inhibition of IKBKB at 1 uM
[32] = target: Protein kinase C beta type (Homo sapiens) (UniProt P05771); assay: Inhibition of PRKCB at 10 uM
[33] = target: Aurora kinase A (Homo sapiens) (UniProt O14965); assay: Inhibition of aurora A at 10 uM
[34] = target: 3-phosphoinositide-dependent protein kinase 1 (Homo sapiens) (UniProt O15530); assay: Inhibition of PDPK1 at 10 uM
Chain of 3-phosphoinositide-dependent protein kinase 1 (Homo sapiens) (O15530 whole entry): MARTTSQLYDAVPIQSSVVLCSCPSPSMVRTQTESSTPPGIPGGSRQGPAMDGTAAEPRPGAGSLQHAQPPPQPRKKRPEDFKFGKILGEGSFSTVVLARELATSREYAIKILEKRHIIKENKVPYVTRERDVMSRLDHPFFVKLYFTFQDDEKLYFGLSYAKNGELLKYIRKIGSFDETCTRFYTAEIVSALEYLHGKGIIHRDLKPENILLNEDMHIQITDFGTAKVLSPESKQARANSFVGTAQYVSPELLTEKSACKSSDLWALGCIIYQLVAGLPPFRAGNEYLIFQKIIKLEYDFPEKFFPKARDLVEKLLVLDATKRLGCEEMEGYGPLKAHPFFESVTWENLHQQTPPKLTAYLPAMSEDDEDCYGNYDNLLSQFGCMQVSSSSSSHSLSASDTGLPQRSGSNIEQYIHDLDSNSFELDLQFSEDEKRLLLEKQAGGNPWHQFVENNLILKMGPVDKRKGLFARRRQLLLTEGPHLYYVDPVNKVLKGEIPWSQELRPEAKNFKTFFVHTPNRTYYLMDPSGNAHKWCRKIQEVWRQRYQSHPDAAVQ

[35] = target: 3-phosphoinositide-dependent protein kinase 1 (Homo sapiens) (UniProt O15530); assay: Inhibition of PDPK1 at 1 uM
[36] = target: Glycogen synthase kinase-3 beta (Homo sapiens) (UniProt P49841); assay: Inhibition of GSK3b at 1 uM
[37] = target: Calcium/calmodulin-dependent protein kinase type 1 (Homo sapiens) (UniProt Q14012); assay: Inhibition of CAMK1 at 1 uM
[38] = target: Dual specificity protein kinase CLK1 (Homo sapiens) (UniProt P49759); assay: Inhibition of CLK1 at 10 uM
[39] = target: Vascular endothelial growth factor receptor 2 (Homo sapiens) (UniProt P35968); assay: Inhibition of KDR at 1 uM
[40] = target: Tyrosine-protein kinase JAK3 (Homo sapiens) (UniProt P52333); assay: Inhibition of JAK3 at 10 uM
[41] = target: Hepatocyte growth factor receptor (Homo sapiens) (UniProt P08581); assay: Inhibition of MET at 10 uM
[42] = target: Serine/threonine-protein kinase Chk1 (Homo sapiens) (UniProt O14757); assay: Inhibition of CHEK1 at 1 uM
[43] = target: Epidermal growth factor receptor (Homo sapiens) (UniProt P00533); assay: Inhibition of EGFR at 1 uM
[44] = Half life in human liver microsomes at 1 uM by LC/MS/MS analysis; type: ADME, Microsome
Outline: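 Test compound incubated with human liver microsomes to measure Phase I metabolic stability. Remaining compound quantified by LC/MS/MS, and stability reported as half-life (T1/2) in minutes.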

[45] = target: Cyclin-dependent kinase 6 (Homo sapiens) (UniProt Q00534); assay: Inhibition of CDK6 at 10 uM
[46] = Kinetic solubility of the compound in 50 mM phosphate buffer at pH 6.5; type: physicochemical
[47] = target: Tyrosine-protein kinase BTK (Homo sapiens) (UniProt Q06187); assay: Inhibition of BTK at 10 uM
[48] = target: Tyrosine-protein kinase Lck (Homo sapiens) (UniProt P06239); assay: Inhibition of LCK at 1 uM

- inhibition [1]: 10%
- inhibition [2]: 0%
- inhibition [3]: 20%
- inhibition [4]: 10%
- inhibition [5]: 20%
- inhibition [6]: 20%
- inhibition [7]: 0%
- inhibition [8]: 20%
- inhibition [9]: 20%
- inhibition [10]: 10%
- inhibition [11]: 10%
- inhibition [12]: 0%
- inhibition at 3 µM [13]: 0%
- inhibition [14]: 10%
- inhibition [15]: 10%
- inhibition at 3 µM [16]: 55%
- inhibition [17]: 40%
- inhibition [18]: 10%
- inhibition [19]: 20%
- inhibition [20]: 10%
- inhibition [21]: 10%
- inhibition [22]: 20%
- inhibition [23]: 10%
- inhibition [24]: 10%
- inhibition [25]: 10%
- inhibition [26]: 0%
- inhibition [27]: 0%
- inhibition [28]: 0%
- inhibition [29]: 10%
- inhibition [30]: 10%
- inhibition [31]: 10%
- inhibition [32]: 10%
- inhibition [33]: 0%
- inhibition [34]: 20%
- inhibition [35]: 20%
- inhibition [36]: 10%
- inhibition [37]: 10%
- inhibition [38]: 10%
- inhibition [39]: 0%
- inhibition [40]: 40%
- inhibition [41]: 0%
- inhibition [42]: 10%
- inhibition [43]: 10%
- half-life at 1 µM [44]: > 2 h
- inhibition [45]: 0%
- solubility kinetic [46]: 143 µg/mL (≈ 399 µM)
- inhibition [47]: 0%
- inhibition [48]: 0%
Compound: CC(C)(C)c1cc(C(=O)O)c(NC(=O)Nc2ccc3[nH]ncc3c2)s1
